Test results published in ChEMBL document CHEMBL1132600.

What was measured:
[1] = substrate: CCCCC/C=C\C/C=C\C/C=C\C/C=C\CCCC(=O)NCCO; assay: (§1) V max value for hydrolysis by rat brain microsomal anandamide amidohydrolase (AAH).
In short: (§2)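 Sprague–Dawley rat brain microsomes (105000g pellet) at 0.3 mg/mL protein, 37 °C, pH 7.4, BSA as carrier. Varied substrate concentrations, sampled at least four times within the linear initial range. Arachidonic acid formed measured by RP-HPLC (UV 204 nm, calibration curve). Initial velocity vs substrate concentration fitted to Michaelis–Menten.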

[2] = substrate: CCCCC/C=C\C/C=C\C/C=C\C/C=C\CCCC(=O)N[C@@H](C)CO; assay: as §1; in short: as §2
[3] = substrate: CCCCC/C=C\C/C=C\C/C=C\C/C=C\CCCC(=O)N[C@H](C)CO; assay: as §1; in short: as §2
[4] = substrate: CCCCC/C=C\C/C=C\C/C=C\C/C=C\CCCC(N)=O; assay: as §1; in short: as §2
[5] = substrate: CCCCC/C=C\C/C=C\C/C=C\C/C=C\CCCC(=O)NCCO; assay: (§3) Km value for hydrolysis by rat brain microsomal anandamide amidohydrolase (AAH).; in short: as §2
[6] = substrate: CCCCC/C=C\C/C=C\C/C=C\C/C=C\CCCC(=O)N[C@@H](C)CO; assay: as §3; in short: as §2
[7] = substrate: CCCCC/C=C\C/C=C\C/C=C\C/C=C\CCCC(=O)N[C@H](C)CO; assay: as §3; in short: as §2
[8] = substrate: CCCCC/C=C\C/C=C\C/C=C\C/C=C\CCCC(=O)Nc1ccccc1O; assay: as §3; in short: as §2
[9] = substrate: CCCCC/C=C\C/C=C\C/C=C\C/C=C\CCCC(N)=O; assay: as §3; in short: as §2
[10] = substrate: CCCCC/C=C\C/C=C\C/C=C\C/C=C\CCCC(=O)Nc1ccccc1O

B1: Fatty-acid amide hydrolase 1 (Rattus norvegicus), P97612 (protein)
chain: MVLSEVWTTLSGVSGVCLACSLLSAAVVLRWTGRQKARGAATRARQKQRASLETMDKAVQRFRLQNPDLDSEALLTLPLLQLVQKLQSGELSPEAVFFTYLGKAWEVNKGTNCVTSYLTDCETQLSQAPRQGLLYGVPVSLKECFSYKGHDSTLGLSLNEGMPSESDCVVVQVLKLQGAVPFVHTNVPQSMLSFDCSNPLFGQTMNPWKSSKSPGGSSGGEGALIGSGGSPLGLGTDIGGSIRFPSAFCGICGLKPTGNRLSKSGLKGCVYGQTAVQLSLGPMARDVESLALCLKALLCEHLFTLDPTVPPLPFREEVYRSSRPLRVGYYETDNYTMPSPAMRRALIETKQRLEAAGHTLIPFLPNNIPYALEVLSAGGLFSDGGRSFLQNFKGDFVDPCLGDLILILRLPSWFKRLLSLLLKPLFPRLAAFLNSMRPRSAEKLWKLQHEIEMYRQSVIAQWKAMNLDVLLTPMLGPALDLNTPGRATGAISYTVLYNCLDFPAGVVPVTTVTAEDDAQMELYKGYFGDIWDIILKKAMKNSVGLPVAVQCVALPWQEELCLRFMREVEQLMTPQKQPS
Vmax (nM min-1 mg-1) [1]: 1.4
Vmax (nM min-1 mg-1) [2]: 0.39
Vmax (nM min-1 mg-1) [3]: 0.37
Vmax (nM min-1 mg-1) [4]: 2.89
Km [5]: 2.78 µM
Km [6]: 7.94 µM
Km [7]: 33 µM
Km [8]: 7.31 µM
Km [9]: 2.34 µM
Vmax (nM min-1 mg-1) [10]: 3.17
